Results of several laboratories.
Compare with care: the assays were run in different laboratories.
STK38L: Serine/threonine-protein kinase 38-like (STK38L, Homo sapiens, UniProt Q9Y2H1)
ALDH2: Aldehyde dehydrogenase, mitochondrial (ALDH2, Homo sapiens, UniProt P05091)

| SMILES | target | assay | system | conditions | quantity | value |
| --- | --- | --- | --- | --- | --- | --- |
| c1ccc(C(NCCNC(c2ccccc2)c2ccccc2)c2ccccc2)cc1 | Collagenase 3 (MMP13, Homo sapiens, UniProt P45452) | enzyme activity, inhibitor | – | 10 µM | inhibition | -10% |
| C=C=CCN | Primary amine oxidase, liver isozyme (Bos taurus, UniProt Q29437) | enzyme activity, inhibitor, fluorescence | – | – | kinact/KI | 9220 M⁻¹ s⁻¹ |
| COc1ncccc1-c1cnn2ccc(N3CCN(C(=O)OC(C)C)CC3)nc12 | STK38L | binding, competition with immobilised ligand | – | 1 µM | remaining binding | 100% |
| Cc1nn(C)cc1-c1nc2c(N3CCN(Cc4ccc(Cl)cc4)CC3)c(Cl)cnc2[nH]1 | Receptor tyrosine-protein kinase erbB-3 (ERBB3, Homo sapiens, UniProt P21860) | binding, competition with immobilised ligand | – | 1 µM | remaining binding | 95% |
| CC[C@]1(O)C[C@H]2CN(CCc3c([nH]c4ccccc34)[C@@](C(=O)OC)(c3cc4c(cc3OC)N(C=O)[C@H]3[C@@](O)(C(=O)OC)[C@H](OC(C)=O)[C@]5(CC)C=CCN6CC[C@]43[C@@H]65)C2)C1 | Organic cation/carnitine transporter 2 (SLC22A5, Homo sapiens, UniProt O76082) | transporter uptake, inhibitor | HEK293 | 100 µM | remaining activity | 33.6% |
| COc1cc(Nc2ncc(F)c(Nc3ccc4c(n3)NC(=O)C(C)(C)O4)n2)cc(OC)c1OC | STK38L | binding | – | 10 µM | inhibition | 48% |
| CC1CCCN(c2ncc(Cl)c(Nc3ccc4c(c3)n(CCC(C)(C)O)c(=O)n4C)n2)C1 (stereo not drawn) | B-cell lymphoma 6 protein (BCL6, Homo sapiens, UniProt P41182) | protein level, degrader | SU-DHL-4 | – | Dmax | 85% |
| CCSC(=O)N1CCCCCC1 | ALDH2 | enzyme activity, inhibitor | – | – | kinact/KI | 76 M⁻¹ s⁻¹ |
| C#Cc1n[nH]c2c(-c3cn(C(C)c4ccccn4)c(=O)[nH]c3=O)cc(F)cc12 (stereo not drawn) | Insulin receptor (INSR, Homo sapiens, UniProt P06213) | enzyme activity, inhibitor | – | 1 µM | inhibition | 8.5% |
| O=c1ccc2ccc3occc3c2o1 | ALDH2 | enzyme activity, inhibitor, absorbance | – | 10 µM | activity vs control | 95.2% |
| Nc1ncc(-c2nc(N3CCOCC3)nc(N3CCOCC3)n2)c(C(F)F)n1 | Cyclin-dependent kinase 3 (CDK3, Homo sapiens, UniProt Q00526) | binding, competition with immobilised ligand | – | 10 µM | remaining binding | 88% |
| CCN(CC)CCCC[C@H](NC(=O)[C@H](CC(C)C)NC(=O)[C@H](C)NC(=O)[C@H](Cc1ccccc1)NC(=O)c1ccc(C(C)(C)C)cc1)C(=O)N[C@@H](CO)C(=O)OC | Protein polybromo-1, bromodomain (PBRM1, Homo sapiens, UniProt Q86U86) | thermal stability, DSF | – | 25 µM | ΔTm | -0.15 °C |
